Screening results from PubChem.
A selection: hits, their analogues and other compounds. The true share with any hit is near 1.8%.
Insulin prom up: insulin promoter activators in MIN6 cells, imaging, high-content screening, mouse beta cells. z-score at 5 µM. MIN6 insulin promoter-GFP reporter; hits give high values. 190,000 tested, 0.3% active. AID 1625, 2009;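 active means z-score above 3 at 5 µM with at least 500 cells counted in the well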
TNAP act hi DEA: TNAP activators at high phosphate acceptor level, primary screen, biochemical, luminescence, uHTS; activation factor at 20 µM; 200,000 tested, under 10 active; purified TNAP, CDP-star luminescence, 1 M DEA, 30 min; hits give high values; 0 = EDTA background, 1 = DMSO-only activity; Alkaline phosphatase, tissue-nonspecific isozyme (Homo sapiens), P05186; AID 1136, 2008;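 active means activation factor at least 2 at 20 µM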
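system = human TNAP | amount = enzyme diluted 1/800 final | reagent = 100 µM CDP-star substrate | signal = luminescent substrate turnover signal | dosing = one dose, 20 µM | benchmarks = EDTA negative control, DMSO positive control | measure = activation factor | timing = 30 min reaction, room temperature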
TNAP inh no acc: human TNAP enzyme inhibitors, primary screen, biochemical, luminescent, no phosphate acceptor, uHTS; Alkaline phosphatase, tissue-nonspecific isozyme (Homo sapiens), P05186; purified TNAP, CDP-star luminescence, 30 min; inhibition, % at 20 µM; 200,000 tested, 0.26% active; AID 1012, 2008;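 active means tissue-nonspecific alkaline phosphatase inhibition above about 50% at 20 µM in the single-dose screen, limit read from the data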
Autophagy mod: autophagy modulators in MEF cells, primary screen, imaging, high-content, MEF GFP-LC3; MEF GFP-LC3 puncta imaging; test concentration mostly 10 µM; calls only at 10 µM (by protocol); 190,000 tested, 0.98% active; AID 463193, 2010;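 active means percentage of spot-positive cells more than 3 SD above its plate mean, without a fluorescence outlier flag or 80% toxicity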
NCF1 inh: p47phox/p22phox peptide binding inhibitors, primary screen, biochemical, uHTS, NADPH oxidase regulatory subunit; Neutrophil cytosol factor 1 (Homo sapiens), P14598; fluorescence polarization, 2 h; inhibition, % at 24.7 µM; 220,000 tested, 0.53% active; AID 1274, 2008;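 active means inhibition above about 30%, limit read from the data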
Target sequence (P14598 whole entry, looked up): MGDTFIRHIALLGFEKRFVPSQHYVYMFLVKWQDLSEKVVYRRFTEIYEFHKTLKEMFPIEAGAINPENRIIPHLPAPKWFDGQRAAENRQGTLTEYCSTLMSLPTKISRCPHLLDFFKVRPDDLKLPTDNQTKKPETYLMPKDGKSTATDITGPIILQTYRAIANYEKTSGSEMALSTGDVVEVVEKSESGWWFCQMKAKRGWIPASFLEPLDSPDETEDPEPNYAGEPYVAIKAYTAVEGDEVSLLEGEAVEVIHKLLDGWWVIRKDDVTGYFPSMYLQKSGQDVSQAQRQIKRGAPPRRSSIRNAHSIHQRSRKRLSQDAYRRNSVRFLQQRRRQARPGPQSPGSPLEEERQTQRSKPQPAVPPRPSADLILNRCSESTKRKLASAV
TNAP inh hi DEA: human TNAP enzyme inhibitors, primary screen, biochemical, luminescent, high phosphate acceptor level, uHTS. Alkaline phosphatase, tissue-nonspecific isozyme (Homo sapiens), P05186. purified TNAP, CDP-star luminescence, 1 M DEA. inhibition, % at 20 µM. 200,000 tested, 0.03% active. AID 1135, 2008;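 active means over 50% inhibition of tissue-nonspecific alkaline phosphatase at 20 µM in the single-dose screen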
Hits are given with their value; - = inactive; ? = inconclusive; . = not tested or not shown; + = active, no number.

SMILES | Insulin prom up | TNAP act hi DEA | TNAP inh no acc | Autophagy mod | NCF1 inh | TNAP inh hi DEA
CCOC(=O)c1[nH]c(C)c(C(=O)OCC)c1C | - | - | - | - | - | -
CCOC(=O)c1c(C)n(-c2ccc(C)cc2)c2ccc(OCC(O)CN3CCN(C)CC3)cc12 (stereo unspecified) | - | - | - | - | 54 | -
O=C(Nc1ccccc1F)c1ccc(OCc2ccccc2)cc1 | - | - | - | + | - | -
COc1ccc2c(CC(=O)Nc3ccc(OC)nc3)coc2c1 | - | - | - | + | 34.7 | -
Cc1ccc2nc(/C(C#N)=C\c3ccc([N+](=O)[O-])o3)[nH]c2c1 | ? | - | - | + | - | -
CSc1ncc(-c2ccc(Cl)cc2)[nH]1 | - | . | . | . | - | .
CCc1[nH]nc2c1C(C1C=CCCC1)C(C#N)=C(N)O2 (stereo unspecified) | - | - | 70 | - | - | -
CCCCCn1c(N)c(-c2nc3ccccc3o2)c2c([N+](=O)[O-])nn(CC)c(=O)c21 | - | - | - | - | - | -
O=C(COC(=O)C1CCCCC1)Nc1ccccc1OC(F)F | - | - | - | - | - | -
CCOc1ccccc1NC(=O)CCSc1nc2n[nH]c(C)c2c(=N)n1-c1ccccc1Cl | - | - | - | + | - | -
CNC(=O)c1csc(-c2ccc(Cl)cc2)n1 | - | - | - | - | - | -
CC1CC(C)CN(S(=O)(=O)c2ccc(NC(=S)NC(=O)c3ccccc3)cc2)C1 (stereo unspecified) | - | - | - | - | - | -
CCOC(=O)N1CCN(S(=O)(=O)c2ccc(C(=O)Nc3nnc(C4CC4)o3)cc2)CC1 | - | - | - | - | - | -
CCC(CC)C1C(C#N)=C(N)Oc2n[nH]c(C)c21 (stereo unspecified) | - | - | - | - | - | -
CCCCCCN(C(=O)CCCCCN1C(=O)NC(c2ccc(-c3ccccc3)cc2)C(C(=O)OCc2ccccc2)=C1C)C(C)C(=O)NCCCC (stereo unspecified) | - | - | - | + | - | -
Cc1ccc2c(c1)Oc1ccc([N+](=O)[O-])cc1C(=O)N2 | - | - | - | - | - | -
CCOc1ccc(S(=O)(=O)Nc2cc(OC)ccc2OC)cc1 | - | - | - | + | - | -
Cn1cc(Cl)c(C(=O)NC(=S)Nc2sc3c(c2C#N)CCCCC3)n1 | - | - | - | + | - | -
CCOC(=O)C(C(=O)OCC)c1cc(Br)c2noc3c2c1C(=O)c1ccccc1-3 | - | - | - | + | - | -
CC1CCN(C(=O)CN2C(=O)c3cccc4cccc(c34)C2=O)CC1 | - | - | - | - | - | -
O=C1CN(c2nc(-c3cccs3)nc3sc4c(c23)CCCC4)CCN1 | - | - | - | + | - | -
COc1ccc(C(CNc2ccc(S(=O)(=O)N3CCCC3)cc2[N+](=O)[O-])N2CCCC2)cc1 (stereo unspecified) | - | - | - | + | - | -
O=C(N/N=C/C=C/c1ccccc1)c1n[nH]c2c1CCC2 | . | - | - | - | - | -
CN(CCCNC(=O)Cn1cccc1C(=O)c1ccccc1)C1CCCCC1 | . | - | - | - | - | -
COc1cccc(-n2c(Cc3cc(=O)[nH]c(=O)[nH]3)nnc2SCc2cccc(C(F)(F)F)c2)c1 | - | - | - | - | - | -
SMILES | Insulin prom up | TNAP act hi DEA | TNAP inh no acc | Autophagy mod | NCF1 inh | TNAP inh hi DEA
Cc1ccc(SCCC(=O)Nc2cccc(N(C)S(C)(=O)=O)c2)cc1 | - | - | - | - | - | -
CCOc1ccc(C(=O)Nc2cc(C)c3c(=O)oc4ccccc4c3n2)cc1 | ? | - | - | + | - | -
O=C(C1=NN(c2ccccc2)C2C(=O)N(c3cccc(Cl)c3)C(=O)C12)c1ccccc1 (stereo unspecified) | 3.17 | - | - | - | - | -
CN(C)C(CNC(=O)c1ccc(S(=O)(=O)N(C)C)cc1)Cc1ccccc1 (stereo unspecified) | - | - | - | + | - | -
O=C1C(Nc2ccccc2)=C/C(=N/S(=O)(=O)c2cccs2)c2ccccc21 | ? | - | - | - | - | -
N#Cc1cc(-c2ccccc2)[nH]c1-c1nccc2ccccc12 | - | . | . | . | - | .
CCc1c(C(=O)NC2CCCCC2)[nH]c(C)c1C(C)=O | 3.85 | - | - | - | - | -
CN(Cc1cnn(C)c1)Cc1nc(Cc2ccccc2Cl)no1 | . | - | - | - | 43 | -
NC(=O)Cc1ccc(Nc2nnc(-c3ccc(O)cc3)c3ccccc23)cc1 | - | - | - | - | - | -
O=C(Nc1ccc(O)cc1)c1cccc(Oc2ccc([N+](=O)[O-])cc2)c1 | - | - | - | - | - | -
CCn1c(-c2ccco2)n[nH]c1=S | - | - | - | - | - | -
COc1ccc(OC)c(NS(=O)(=O)c2ccc(SC)cc2)c1 | . | - | - | - | - | -
COCCn1nnnc1C(c1ccccc1OC)N1CCN(c2ccccc2)CC1 (stereo unspecified) | - | - | - | + | - | -
CN(C)S(=O)(=O)c1ccc(C(=O)NCCSc2ccccc2)cc1 | - | - | - | - | - | -
CC(=O)C1=C(C)Nc2ncnn2C1c1ccc(Cl)cc1Cl (stereo unspecified) | 3.5 | - | - | - | - | -
C=CCN1C(=O)/C(=C2/Sc3ccc(OC)cc3N2C)SC1=NCc1ccccc1 | - | - | - | + | - | -
Cn1ccnc1SCC(=O)Nc1cc(C(F)(F)F)ccc1N1CCOCC1 | - | - | - | - | - | -
Cc1cc(C)c(S(=O)(=O)NCC2CCC(C(=O)NCCCN3CCOCC3)CC2)c(C)c1 (stereo unspecified) | - | - | - | - | 39 | -
CCOc1cc(NC(=O)c2ccco2)c(OCC)cc1NC(=O)COc1ccccc1C | . | . | . | + | . | .
CCc1cc2c(N=Nc3c(O)[nH]c4ccccc34)ncnc2s1 | - | - | - | + | - | -
COc1ccc(OC)c(NS(=O)(=O)c2ccc(N3CCCC3=O)cc2)c1 | - | - | - | + | - | -
CCn1c(SCC(=O)Nc2cc3oc4ccccc4c3cc2OC)nnc1-c1cccs1 | - | - | - | - | - | -
CC(C)n1c(O)c(N=NC(=O)Cc2csc(N3CCOCC3)n2)c2ccccc21 | - | - | - | - | - | -
CN(CCn1ccnc1)Cc1cn(-c2ccccc2)nc1-c1ccc2c(c1)OCO2 | . | - | - | - | - | -
NC(=S)N=Nc1c(O)[nH]c2ccccc12 | - | - | 65 | - | - | -
O=C(N/N=C/C(Br)=C\c1ccccc1)c1n[nH]c2c1CCC2 | ? | - | - | + | - | -
